In ChEMBL document CHEMBL4823330, “Piperazinyl Bicyclic Derivatives as Selective Ligands of the α2δ-1 Subunit of Voltage-Gated Calcium Channels” (ACS Med Chem Lett, 2021):

Legend:
[1] = target: T1, Voltage-dependent calcium channel subunit alpha-2/delta-1 (Homo sapiens, UniProt P54289); assay: Displacement of [3H]-gabapentin from human Cav alpha2delta1 expressed in CHO-K1 cell membranes incubated for 60 mins by scintillation counting method; parameters: species or system Membrane
Method in brief: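 Radioligand binding with [3H]-gabapentin on α2δ-1-enriched membranes from CHO-K1 cells expressing human Cav2.2/β3/α2δ1. Compounds were first screened at 10 μM. Ki was calculated for those giving more than 50% inhibition. Values are mean ± SD of two determinations.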

CYP3A4 = CYP3A4 (Homo sapiens, UniProt P08684); assay: Inhibition of recombinant CYP3A4 (unknown origin) using BFC as substrate at 1 uM measured after 30 mins in presence of NADPH generating system by fluorescence assay relative to control; format: ADME; settings: recombinant CYP3A4, probe BFC
Chain of CYP3A4 (P08684 whole entry): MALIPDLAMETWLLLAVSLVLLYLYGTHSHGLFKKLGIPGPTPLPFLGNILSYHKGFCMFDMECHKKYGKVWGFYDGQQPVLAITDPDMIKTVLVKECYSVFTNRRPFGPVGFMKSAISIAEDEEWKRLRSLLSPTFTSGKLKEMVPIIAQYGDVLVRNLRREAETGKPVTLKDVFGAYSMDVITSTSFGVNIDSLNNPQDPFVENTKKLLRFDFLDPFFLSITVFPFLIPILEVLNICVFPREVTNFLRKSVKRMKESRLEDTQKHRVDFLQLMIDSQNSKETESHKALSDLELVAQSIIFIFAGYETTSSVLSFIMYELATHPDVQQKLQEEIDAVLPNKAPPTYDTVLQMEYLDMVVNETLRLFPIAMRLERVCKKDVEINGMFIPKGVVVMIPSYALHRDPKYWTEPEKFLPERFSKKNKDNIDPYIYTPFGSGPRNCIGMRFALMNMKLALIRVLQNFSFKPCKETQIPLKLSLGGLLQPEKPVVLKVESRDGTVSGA
Method in brief: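 Recombinant human CYP3A4 incubated with test compound at 1 μM. 7-Benzyloxy-4-trifluoromethylcoumarin (BFC) was the probe substrate, with fluorescence read-out, reported as percent inhibition.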

CYP2D6 = CYP2D6 (Homo sapiens, UniProt P10635); assay: Inhibition of CYP2D6 (unknown origin) at 1 uM relative to control; format: ADME
Chain of CYP2D6 (P10635 whole entry, canonical isoform): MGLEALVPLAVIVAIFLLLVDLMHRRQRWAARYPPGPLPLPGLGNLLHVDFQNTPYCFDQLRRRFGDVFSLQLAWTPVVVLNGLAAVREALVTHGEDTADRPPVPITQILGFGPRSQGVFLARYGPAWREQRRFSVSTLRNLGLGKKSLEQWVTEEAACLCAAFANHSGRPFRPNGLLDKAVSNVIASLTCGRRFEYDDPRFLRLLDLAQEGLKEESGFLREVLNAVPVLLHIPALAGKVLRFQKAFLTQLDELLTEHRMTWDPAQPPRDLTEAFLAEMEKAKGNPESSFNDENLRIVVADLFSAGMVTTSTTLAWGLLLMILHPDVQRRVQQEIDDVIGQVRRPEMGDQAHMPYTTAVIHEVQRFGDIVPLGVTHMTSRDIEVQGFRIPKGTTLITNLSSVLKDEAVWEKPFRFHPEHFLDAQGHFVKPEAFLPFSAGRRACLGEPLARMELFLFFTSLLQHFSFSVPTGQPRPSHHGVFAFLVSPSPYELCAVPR
Method in brief: (§1)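 Recombinant human CYP isoforms (1A2, 2C9, 2C19, 2D6) were each tested with compound at 1 μM. Read-out is percent inhibition.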

[2] = AUC(0 to t) in CD1 mouse at 20 mg/kg, ip measured upto 24 hrs by UPLC-MS/MS analysis; format: ADME, organism-based; parameters: route intraperitoneal, dose 20 mg/kg, time <=24; settings: in vivo
[3] = Cmax in CD1 mouse at 20 mg/kg, ip measured upto 24 hrs by UPLC-MS/MS analysis; format: ADME, organism-based; parameters: route intraperitoneal, dose 20 mg/kg, time <=24; settings: in vivo
Method in brief: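 Male CD1 mice given a single ip dose of 20 mg/kg. Cmax was taken from the plasma concentration profile.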

[4] = target: Voltage-gated inwardly rectifying potassium channel KCNH2 (Homo sapiens, UniProt Q12809); assay: Inhibition of human ERG
Chain of Voltage-gated inwardly rectifying potassium channel KCNH2 (Q12809 whole entry): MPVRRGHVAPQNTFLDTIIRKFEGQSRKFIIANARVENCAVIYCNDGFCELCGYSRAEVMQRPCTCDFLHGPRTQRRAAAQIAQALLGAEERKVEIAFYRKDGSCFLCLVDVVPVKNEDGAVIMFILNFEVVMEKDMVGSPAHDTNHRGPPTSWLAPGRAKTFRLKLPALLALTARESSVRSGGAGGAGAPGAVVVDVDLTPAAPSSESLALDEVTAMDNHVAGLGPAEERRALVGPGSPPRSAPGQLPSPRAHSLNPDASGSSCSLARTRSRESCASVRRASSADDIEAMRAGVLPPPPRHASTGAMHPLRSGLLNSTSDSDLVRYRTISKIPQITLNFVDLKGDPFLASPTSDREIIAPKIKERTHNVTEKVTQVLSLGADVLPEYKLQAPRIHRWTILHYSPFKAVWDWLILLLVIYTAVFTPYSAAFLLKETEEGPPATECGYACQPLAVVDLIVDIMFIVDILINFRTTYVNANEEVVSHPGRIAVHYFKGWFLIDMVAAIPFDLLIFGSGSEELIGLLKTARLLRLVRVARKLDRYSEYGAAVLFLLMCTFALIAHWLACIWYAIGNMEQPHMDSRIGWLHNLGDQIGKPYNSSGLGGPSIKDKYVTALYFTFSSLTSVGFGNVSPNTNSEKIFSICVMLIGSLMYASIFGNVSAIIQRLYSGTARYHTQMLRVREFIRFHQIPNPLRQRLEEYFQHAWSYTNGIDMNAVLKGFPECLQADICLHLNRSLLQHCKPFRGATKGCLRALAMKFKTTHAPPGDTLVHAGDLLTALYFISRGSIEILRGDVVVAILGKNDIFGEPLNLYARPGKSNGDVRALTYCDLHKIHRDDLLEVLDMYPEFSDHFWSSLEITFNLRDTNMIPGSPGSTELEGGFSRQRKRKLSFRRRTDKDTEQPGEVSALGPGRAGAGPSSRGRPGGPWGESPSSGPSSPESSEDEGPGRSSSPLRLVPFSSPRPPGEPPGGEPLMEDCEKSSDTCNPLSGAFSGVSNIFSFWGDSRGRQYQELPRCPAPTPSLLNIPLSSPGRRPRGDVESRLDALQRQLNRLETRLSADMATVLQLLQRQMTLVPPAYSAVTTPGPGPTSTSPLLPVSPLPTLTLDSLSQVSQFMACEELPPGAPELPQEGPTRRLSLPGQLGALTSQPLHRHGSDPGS

[5] = Metabolic stability in human liver microsomes assessed as intrinsic clearance per mg protein at 1 uM measured upto 60 mins in presence of NADPH generating system by UPLC-MS/MS analysis; format: ADME, Microsome; settings: read-out: CLH
[6] = Metabolic stability in rat liver microsomes assessed as intrinsic clearance per mg protein at 1 uM measured upto 60 mins in presence of NADPH generating system by UPLC-MS/MS analysis; format: ADME, Microsome; settings: read-out: CLH
[7] = Induction of motor coordination impairment in CD1 mouse assessed as latency to fall at 20 mg/kg, ip measured upto 180 mins by rotarod test; format: organism-based; settings: in vivo, 3 h
Method in brief: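 Mice were dosed at 20 mg/kg ip, with vehicle and pregabalin groups run in the same paradigm. Latency to fall from the elevated rotating drum was recorded at 30, 120 and 180 min after administration.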

[8] = Metabolic stability in mouse liver microsomes assessed as intrinsic clearance per mg protein at 1 uM measured upto 60 mins in presence of NADPH generating system by UPLC-MS/MS analysis; format: ADME, Microsome; settings: read-out: CLH
CYP1A2 = CYP1A2 (Homo sapiens, UniProt P05177); assay: Inhibition of CYP1A2 (unknown origin) at 1 uM relative to control; format: ADME; method in brief: as §1
Chain of CYP1A2 (P05177 whole entry): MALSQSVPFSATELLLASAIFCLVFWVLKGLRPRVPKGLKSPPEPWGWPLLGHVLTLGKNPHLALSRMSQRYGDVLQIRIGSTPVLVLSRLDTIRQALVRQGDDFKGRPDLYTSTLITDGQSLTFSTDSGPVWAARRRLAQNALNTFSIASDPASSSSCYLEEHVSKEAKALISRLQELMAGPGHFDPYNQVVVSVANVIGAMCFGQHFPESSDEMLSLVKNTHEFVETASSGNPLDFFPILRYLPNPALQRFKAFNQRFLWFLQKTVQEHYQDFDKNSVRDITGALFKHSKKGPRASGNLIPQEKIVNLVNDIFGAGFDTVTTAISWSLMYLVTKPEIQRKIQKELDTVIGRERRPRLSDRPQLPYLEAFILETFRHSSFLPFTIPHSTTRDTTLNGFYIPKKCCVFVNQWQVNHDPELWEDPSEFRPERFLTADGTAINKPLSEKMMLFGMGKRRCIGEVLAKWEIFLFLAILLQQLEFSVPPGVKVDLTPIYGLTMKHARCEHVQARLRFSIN

CYP2C19 = CYP2C19 (Homo sapiens, UniProt P33261); assay: Inhibition of CYP2C19 (unknown origin) at 1 uM relative to control; format: ADME; method in brief: as §1
Chain of CYP2C19 (P33261 whole entry): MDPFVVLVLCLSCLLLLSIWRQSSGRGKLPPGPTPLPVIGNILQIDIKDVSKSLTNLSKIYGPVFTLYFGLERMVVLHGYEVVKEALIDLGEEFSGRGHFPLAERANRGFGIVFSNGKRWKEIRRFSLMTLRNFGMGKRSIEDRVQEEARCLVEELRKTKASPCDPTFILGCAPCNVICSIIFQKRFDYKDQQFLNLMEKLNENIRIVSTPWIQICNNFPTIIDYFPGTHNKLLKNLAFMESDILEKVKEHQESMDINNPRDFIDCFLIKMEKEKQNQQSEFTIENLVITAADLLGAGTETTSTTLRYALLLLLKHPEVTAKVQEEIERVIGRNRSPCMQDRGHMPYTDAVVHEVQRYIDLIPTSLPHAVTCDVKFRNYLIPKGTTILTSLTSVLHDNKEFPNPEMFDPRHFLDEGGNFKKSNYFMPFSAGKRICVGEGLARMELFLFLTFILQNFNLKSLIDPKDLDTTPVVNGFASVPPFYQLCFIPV

[9] = Lipophilicity, logP of compound; format: physicochemical; settings: octanol/water
CYP2C9 = CYP2C9 (Homo sapiens, UniProt P11712); assay: Inhibition of CYP2C9 (unknown origin) at 1 uM relative to control; format: ADME; method in brief: as §1
Chain of CYP2C9 (P11712 whole entry): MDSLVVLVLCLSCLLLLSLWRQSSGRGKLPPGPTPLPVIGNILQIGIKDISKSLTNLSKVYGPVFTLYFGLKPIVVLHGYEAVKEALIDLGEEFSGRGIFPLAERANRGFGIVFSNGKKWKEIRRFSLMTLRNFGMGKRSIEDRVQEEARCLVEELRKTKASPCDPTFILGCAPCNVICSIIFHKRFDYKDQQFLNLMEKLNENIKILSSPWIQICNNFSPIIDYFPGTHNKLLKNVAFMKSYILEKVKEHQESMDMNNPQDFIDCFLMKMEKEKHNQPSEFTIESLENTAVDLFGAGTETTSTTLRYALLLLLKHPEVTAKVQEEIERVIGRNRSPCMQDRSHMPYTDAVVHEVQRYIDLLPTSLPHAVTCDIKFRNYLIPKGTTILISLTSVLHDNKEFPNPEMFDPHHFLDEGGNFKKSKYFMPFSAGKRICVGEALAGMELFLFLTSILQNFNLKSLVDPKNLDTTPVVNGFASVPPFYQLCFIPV

[10] = Permeability of compound in human Caco2 cells; format: ADME, cell-based; settings: Caco-2, read-out: permeability
[11] = Efflux ratio of permeability in human Caco2 cells; format: ADME, cell-based; settings: Caco-2
Mus musculus = assay: Analgesic activity in CD1 mouse model of capsaicin-induced mechanical hypersensitivity assessed as reduction in mechanical hypersensitivity at 20 mg/kg, ip administered 30 mins prior to capsaicin stimulation and measured after 15 mins; format: functional; parameters: scale not given: the % may be the effect or the level left; settings: time 45 min, 0.75 h
Method in brief: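 Male CD1 mice, 8–12 per group, given 20 mg/kg ip alongside vehicle and pregabalin comparator groups. Capsaicin test read out as percentage reduction in capsaicin-induced mechanical hypersensitivity.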

[12] = Lipophilicity, logD of compound at pH 7.4; format: physicochemical; settings: buffer
[13] = target: T1, Voltage-dependent calcium channel subunit alpha-2/delta-1; assay: Displacement of [3H]-gabapentin from human Cav alpha2delta1 expressed in CHO-K1 cell membranes at 10 uM incubated for 60 mins by scintillation counting method relative to control; settings: Membrane
Method in brief: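 Human α2δ-1-enriched membranes from CHO-K1 cells stably expressing human Cav2.2/β3/α2δ1. Test compound at 10 μM competes with [3H]-gabapentin radioligand, and percent inhibition of specific binding is recorded. Compounds exceeding 50% inhibition go on to Ki determination, with Ki values given as the mean of two determinations.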

T1 sequence (P54289 25-956 limits assumed): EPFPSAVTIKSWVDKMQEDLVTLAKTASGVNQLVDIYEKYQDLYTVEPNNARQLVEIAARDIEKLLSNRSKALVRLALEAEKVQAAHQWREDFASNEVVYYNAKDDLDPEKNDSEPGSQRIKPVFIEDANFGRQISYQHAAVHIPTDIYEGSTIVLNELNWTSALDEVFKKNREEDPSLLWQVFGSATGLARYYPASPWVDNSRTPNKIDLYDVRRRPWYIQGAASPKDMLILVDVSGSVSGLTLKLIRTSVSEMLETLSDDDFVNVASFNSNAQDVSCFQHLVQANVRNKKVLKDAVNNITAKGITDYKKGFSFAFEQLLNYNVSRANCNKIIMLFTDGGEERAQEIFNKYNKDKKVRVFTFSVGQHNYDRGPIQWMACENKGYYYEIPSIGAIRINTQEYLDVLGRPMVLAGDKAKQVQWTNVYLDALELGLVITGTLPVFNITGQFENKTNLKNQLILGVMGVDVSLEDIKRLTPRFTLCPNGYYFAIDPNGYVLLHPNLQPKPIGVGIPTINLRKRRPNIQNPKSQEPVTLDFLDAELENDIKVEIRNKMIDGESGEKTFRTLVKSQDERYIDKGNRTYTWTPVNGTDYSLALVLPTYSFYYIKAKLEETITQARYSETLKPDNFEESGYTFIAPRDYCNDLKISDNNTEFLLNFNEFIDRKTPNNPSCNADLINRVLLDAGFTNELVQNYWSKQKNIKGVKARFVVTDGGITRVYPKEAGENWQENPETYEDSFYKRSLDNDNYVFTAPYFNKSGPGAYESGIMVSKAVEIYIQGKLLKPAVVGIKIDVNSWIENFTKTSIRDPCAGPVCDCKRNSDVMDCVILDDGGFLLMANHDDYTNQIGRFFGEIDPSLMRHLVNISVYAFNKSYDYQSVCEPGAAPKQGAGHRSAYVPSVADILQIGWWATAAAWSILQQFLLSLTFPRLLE
T1 sequence (P54289 957-1103 limits assumed): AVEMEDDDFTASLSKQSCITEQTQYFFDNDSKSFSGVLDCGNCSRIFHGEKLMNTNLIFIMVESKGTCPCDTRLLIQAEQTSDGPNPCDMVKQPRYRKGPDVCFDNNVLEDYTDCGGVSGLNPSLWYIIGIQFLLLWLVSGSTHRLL

Structure (SMILES) | Ki [1] | inhibition at 0.5 h, 1 µM (CYP3A4) | further results
CCCC(c1nc2ccc(Br)cc2c(=O)n1CC)N1C[C@@H](C)N[C@@H](C)C1 (stereo partly drawn) | 16 nM | 95% | –
CCC[C@@H](c1nc2ccc(Br)cc2c(=O)n1CC)N1CCN[C@@H](C)C1 | 479 nM | 33% | –
CCCC(c1nc2cccc(Br)c2c(=O)n1CC)N1C[C@@H](C)N[C@@H](C)C1 (stereo partly drawn) | 66 nM | 95% | –
CCC[C@H](c1nc2ccc(Br)cc2c(=O)n1CC)N1C[C@@H](C)N[C@@H](C)C1 | 8 nM | 94% | –
CCC[C@H](c1nc2ccncc2c(=O)n1CC)N1CCN[C@H](C)C1 | 6 nM | 46% | inhibition at 1 µM (CYP2D6): < 50%; AUC(0-t) at 24 h [2]: 8050 ng·h/mL; Cmax [3]: 3070 ng/mL; IC50 [4]: > 10000 nM; microsomal CLint at 1 µM [5]: 2.6 µL/min/mg; microsomal CLint at 1 µM [6]: 3.9 µL/min/mg; Activity [7]: Non-Toxic; microsomal CLint at 1 µM [8]: 4.1 µL/min/mg; inhibition at 1 µM (CYP1A2): < 50%; inhibition at 1 µM (CYP2C19): < 50%; logP [9]: 2.22; inhibition at 1 µM (CYP2C9): < 50%; Papp [10]: 4.3 ×10⁻⁶ cm/s; efflux ratio [11]: 5.4; Activity (Mus musculus): 69%; logD [12]: 0.49
CCC[C@@H](c1nc2ccncc2c(=O)n1CC)N1CCN[C@H](C)C1 | > 1000 nM | 15% | –
CCCC(c1nc2cc(-c3ccncc3)ccc2c(=O)n1CC)N1C[C@@H](C)N[C@@H](C)C1 (stereo partly drawn) | 18 nM | 97% | –
CCC[C@H](c1nc2ccncc2c(=O)n1CC)N1CCN[C@@H](C)C1 | 27 nM | 56% | –
CCC[C@@H](c1nc2ccc(Br)cc2c(=O)n1CC)N1C[C@@H](C)N[C@@H](C)C1 | 2900 nM | 88% | –
CCCC(c1nc2ccc(C#N)cc2c(=O)n1CC)N1C[C@@H](C)N[C@@H](C)C1 (stereo partly drawn) | 288 nM | 70% | –
CCC[C@H](c1nc2ccc(Br)cc2c(=O)n1CC)N1CCN[C@@H](CC)C1 | 123 nM | 97% | –

Second part, led by results:

Ki [1] | inhibition at 0.5 h, 1 µM (CYP3A4) | Structure (SMILES) | further results
76 nM | 65% | CCCC(c1nc2ccc(Br)cc2c(=O)n1CC)N1CCNCC1 (stereo not drawn) | –
761 nM | 86% | CCC(c1nc2ccccc2c(=O)n1CCOC)N1C[C@@H](C)N[C@@H](C)C1 (stereo partly drawn) | –
73 nM | 80% | CCCC(c1nc2ccccc2c(=O)n1C)N1C[C@@H](C)N[C@@H](C)C1 (stereo partly drawn) | –
4820 nM | 98% | CCCC(c1nc2ccccc2c(=O)n1Cc1ccccc1)N1C[C@@H](C)N[C@@H](C)C1 (stereo partly drawn) | –
4900 nM | 0% | COCCn1c(C(C)N2CCNCC2)nc2ccccc2c1=O (stereo not drawn) | –
36 nM | 85% | CCCC(c1nc2ccccc2c(=O)n1CC)N1C[C@@H](C)N[C@@H](C)C1 (stereo partly drawn) | –
> 10000 nM | 6% | COCCn1c(CN2CCNCC2)nc2ccccc2c1=O | inhibition [13]: < 50%
